Series [1] can be described thus: melting temperature; fluorescence melt of hairpins on a sequencing array, two-state fit, raised by 9.35 °C to match UV melts. The conditions noted are these: sodium 0.088 M. The gist of the method:
(§1)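 With Cy3 and quencher oligos annealed, library hairpins on a sequenced MiSeq flow cell were imaged for Cy3 fluorescence in 50 mM Na-HEPES pH 8.0, 25 mM NaCl, in 2.5 °C steps up to 60 °C. Melting temperature and folding enthalpy were derived from bootstrapped two-state fits of signals normalised to pre-quench Cy3 and to control constructs. Four replicates were combined by inverse variance, with fitted temperatures raised by 9.35 °C to match UV melts.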

Series [2] can be described thus: folding enthalpy; higher = less favourable; fluorescence melt of hairpins on a sequencing array, two-state fit. To be noted: sodium 0.088 M. The gist of the method: as §1

On to GAGTAGCGAAAGCTTCTC (((.(((....))).))), for which the Tm in series [1] turned out to be 47.2 °C. For the same sequence, the folding enthalpy in series [2] is -26.4 kcal/mol.
The like results for GCGTTATCGAAAGATCGC (((..(((....)))))) were, in that order, 44.3 °C and -26.1 kcal/mol.
For the sequence GCGGCGACGAAAGTCCGC (((..(((....)))))), the Tm in series [1] is 55.6 °C. In series [2], the folding enthalpy was -17.8 kcal/mol.
As to GACAACCGAAAGGTGTC (((.(((....)))))), the Tm in series [1] worked out at 53.9 °C. Moreover, the folding enthalpy in series [2] is -24.8 kcal/mol.
The like results for GGCCCCGAAAGGGATGCC ((((((....)))..))) were, in that order, 56.8 °C and -22.2 kcal/mol.
Take GTGCTCTCGAAAGAGCAC (((..(((....)))))): the Tm in series [1] was 62.6 °C. In series [2], the folding enthalpy was -40.3 kcal/mol.
For the sequence GGAGTGCCGAAAGGCTCC (((..(((....)))))), the Tm in series [1] stood at 41.9 °C. The folding enthalpy in series [2] was -12.2 kcal/mol.
With GGACTGGAAACAGTCC ((((((....)))))), the Tm in series [1] came out at 59.8 °C. In series [2], the folding enthalpy was -30.2 kcal/mol.
Consider GGCTCCGGAAACGGGGTC (.(.(((....))).).), for which the Tm in series [1] was 49 °C. Also, the folding enthalpy in series [2] was -25.1 kcal/mol.
As for GAGCCACGAAAGTGCTC (((.(((....)))))), in series [1], the Tm is 54.2 °C. Further, in series [2], the folding enthalpy was -19.9 kcal/mol.
Regarding GTAGGTGGAAACACCCAC ((.((((....)))).)), the Tm in series [1] was 34.7 °C. Moreover, the folding enthalpy in series [2] was -13.1 kcal/mol.
For the sequence CGTGGCGGAAACGCTACG (((.(((....))).))), the Tm in series [1] was 59.6 °C. Besides, the folding enthalpy in series [2] is -33.8 kcal/mol.
Regarding GTTGATGCGAAAGCAAAC (((..(((....)))))), in series [1], the Tm is 37.1 °C. Further, the folding enthalpy in series [2] is -13.8 kcal/mol.
Take GCGTGGCGAAAGCTCCGC (((..((....))..))): the Tm in series [1] came to 54.8 °C. The folding enthalpy in series [2] was -22.1 kcal/mol.
As to GGGACCGAAAGGTATCCC ((((((....)))..))), the Tm in series [1] was 47.7 °C. Also, the folding enthalpy in series [2] is -18.1 kcal/mol.
With CGTCCGGAAACGGGAACG ((((((....)))..))), in series [1], the Tm was 38.9 °C. Besides, the folding enthalpy in series [2] was -22.5 kcal/mol.
GCCTACCGAAAGGTCGGC (((.(((....))).))): in series [1], the Tm was 56.5 °C. The folding enthalpy in series [2] is -39.7 kcal/mol.
The like results for GGGTACGAAAGTATGCCC ((((((....)))..))) were, in that order, 37.3 °C and -16 kcal/mol.
In the case of GAACTGAAAAGTTC (((((....))))), the Tm in series [1] is 46.6 °C. Also, the folding enthalpy in series [2] was -24.3 kcal/mol.
As to CGCACGGAAACGTTCGCG ((((((....)))..))), in series [1], the Tm amounted to 41.1 °C. The folding enthalpy in series [2] is -22.7 kcal/mol.
The matching figures for GATCATCGTTATGATC ((((((....)))))): 47.2 °C and -32.4 kcal/mol.
The like results for GATCAGCCTCTGATC ((((((...)))))) were, in that order, 47.9 °C and -38.5 kcal/mol.
As to GCGGTTGGAAACAGTCGC (((..((....))..))), the Tm in series [1] amounted to 44.2 °C. For the same sequence, the folding enthalpy in series [2] was -25.3 kcal/mol.
The matching figures for GATCCTTCTAAGGATC ((((((....)))))): 54.4 °C and -47.8 kcal/mol.
As for GATTTGGGAAACCAAGTC ((.((((....)))).)), the Tm in series [1] is 38.8 °C. The folding enthalpy in series [2] is -28.7 kcal/mol.
Regarding GCCTCACGAAAGTGGGC (((.(((....)))))), the Tm in series [1] was 58.6 °C. Further, the folding enthalpy in series [2] is -33.4 kcal/mol.
For the sequence GGGTAGTCGAAAGACCCC (((..(((....)))))), the Tm in series [1] amounted to 45.4 °C. The folding enthalpy in series [2] was -20.5 kcal/mol.
Take GGAGCAGGAAACTGCTCC (((((((....))))))): the Tm in series [1] was 69.1 °C. Besides, the folding enthalpy in series [2] was -33.4 kcal/mol.
The like results for GAGCATGGAAACGTGCTC (((((.(....).))))) were, in that order, 52.9 °C and -47.3 kcal/mol.
The like results for GGTAATGGAAACGTTACC (((((.(....).))))) were, in that order, 45 °C and -40.4 kcal/mol.
With GGAGTGCGAAAGCATCC (((.(((....)))))), the Tm in series [1] is 48.2 °C. Besides, the folding enthalpy in series [2] is -17.1 kcal/mol.
As to GTGCCTGGAAACAGACAC (((.(((....))).))), the Tm in series [1] came to 46.9 °C. For the same sequence, the folding enthalpy in series [2] is -28.6 kcal/mol.
In the case of GGACGCGGAAACGTGTCC ((((.((....)).)))), the Tm in series [1] stood at 62.2 °C. For the same sequence, the folding enthalpy in series [2] is -43.4 kcal/mol.
Consider GTCCCAGGAAACTAGGAC ((((.((....)).)))), for which the Tm in series [1] was 35.9 °C. In series [2], the folding enthalpy was -21.5 kcal/mol.
As to GCCATCCGAAAGGACGGC (((.(((....))).))), in series [1], the Tm is 55.7 °C. Also, the folding enthalpy in series [2] is -40.2 kcal/mol.
For the sequence GTGGGCGGAAACGCTCGC (.(.(((....))).).), the Tm in series [1] worked out at 49.9 °C. The folding enthalpy in series [2] is -21.3 kcal/mol.
On to GGTTGCGAAAGCATCACC ((((((....)))..))), for which the Tm in series [1] was 36.2 °C. In addition, the folding enthalpy in series [2] was -13 kcal/mol.

Source of the values: the array DNA melting data of Ke et al. (doi:10.1101/2024.01.08.574731).
